ChEMBL document CHEMBL1275555, “Genetic heterogeneity in pbp genes among clinically isolated group B Streptococci with reduced penicillin susceptibility” (2008)
Converted amounts (≈) assume the structure as drawn.

Assays:
[1] = test system: Streptococcus sp. 'group B'; experiment: Antimicrobial activity against Group B streptococcus serotype VI R4 harboring Q557E mutation in PBP 2X and T567I, Y262N mutations in PBP 2B by broth microdilution method; type: functional
Outline: (§1)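 Broth microdilution MICs following CLSI guidelines, using a commercial panel system; GBS clinical isolates and reference strains grown in Todd-Hewitt broth at 37°C. Each strain tested five times to confirm reproducibility, with S. pneumoniae ATCC 49619 as quality-control strain. No β-lactamase activity by acidimetric method in any strain.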

[2] = test system: Streptococcus sp. 'group B'; experiment: Antimicrobial activity against Group B streptococcus serotype VI R5 harboring F395L, V405A, R433H, H438Y, and G648A mutations in PBP 2X and T567I mutation in PBP 2B by broth microdilution method; type: functional; outline: as §1
[3] = test system: Streptococcus sp. 'group B'; experiment: Antimicrobial activity against Group B streptococcus serotype III N3 by broth microdilution method; type: functional
Outline: (§2)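 Broth microdilution MICs read on a commercial dried panel system (type 3J), following CLSI guidelines. Isolates were grown in Todd-Hewitt broth at 37°C. Each strain was tested five times for reproducibility, with S. pneumoniae ATCC 49619 as the quality-control strain. β-lactamase activity was checked by the acidimetric method.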

[4] = test system: Streptococcus sp. 'group B'; experiment: Antimicrobial activity against Group B streptococcus serotype VI N4 harboring E63K mutation in PBP 2A and L41S mutation in PBP 1B by broth microdilution method; type: functional; outline: as §1
[5] = test system: Streptococcus sp. 'group B'; experiment: Antimicrobial activity against Group B streptococcus serotype VI R2 harboring F395L, V405A, R433H, H438Y, and G648A mutations in PBP 2X and T567I mutation in PBP 2B by broth microdilution method; type: functional; outline: as §1
[6] = test system: Streptococcus sp. 'group B'; experiment: Antimicrobial activity against Group B streptococcus serotype VI R1 harboring F395L, V405A, R433H, H438Y, and G648A mutations in PBP 2X and T567I mutation in PBP 2B by broth microdilution method; type: functional; outline: as §1
[7] = test system: Streptococcus sp. 'group B'; experiment: Antimicrobial activity against Group B streptococcus serotype Ib R3 harboring Q557E, A400V mutations in PBP 2X and T567I, G539E mutations in PBP 2B by broth microdilution method; type: functional; outline: as §1
[8] = test system: Streptococcus sp. 'group B'; experiment: Antimicrobial activity against Group B streptococcus serotype Ib N2 harboring E63K mutation in PBP 2A and L41S mutation in PBP 1B by broth microdilution method; type: functional; outline: as §1
[9] = test system: Streptococcus sp. 'group B'; experiment: Antimicrobial activity against Group B streptococcus serotype VI R6 harboring F395L, V405A, R433H, H438Y, A374V and G648A mutations in PBP 2X and T567I mutation in PBP 2B by broth microdilution method; type: functional; outline: as §1
[10] = test system: Streptococcus sp. 'group B'; experiment: Antimicrobial activity against Group B streptococcus serotype Ia R7 harboring T77I, F395V and S353F in PBP 2X; V80A and G613R in PBP 2B; and L45P, N163K, N723S and Y470F in PBP 1A by broth microdilution method; type: functional; outline: as §1
[11] = test system: Streptococcus sp. 'group B'; experiment: Antimicrobial activity against Group B Streptococcus serotype V harboring E63K mutation in PBP 2A and L41S mutation in PBP 1B by broth microdilution method
[12] = test system: Streptococcus sp. 'group B'; experiment: Antimicrobial activity against Group B Streptococcus serotype III NEM 316 by broth microdilution method; type: functional; outline: as §2
[13] = test system: Streptococcus sp. 'group B'; experiment: Antimicrobial activity against Group B streptococcus R8 harboring T77I, S353F and A514V in PBP 2X; V80A and G613R in PBP 2B; and L45P, N163K, N723S and G527V in PBP 1A by broth microdilution method; type: functional; outline: as §1
[14] = test system: Streptococcus sp. 'group B'; experiment: Antimicrobial activity against Group B streptococcus serotype V C1 harboring E63K mutation in PBP 2A and L41S mutation in PBP 1B by broth microdilution method; type: functional; outline: as §1
[15] = test system: Streptococcus sp. 'group B'; experiment: Antimicrobial activity against Group B streptococcus serotype Ib C2 harboring E63K mutation in PBP 2A and L41S mutation in PBP 1B by broth microdilution method; type: functional; outline: as §1
[16] = test system: Streptococcus sp. 'group B'; experiment: Antimicrobial activity against Group B Streptococcus serotype Ia N1 harboring E63K mutation in PBP 2A and L41S mutation in PBP 1B by broth microdilution method; type: functional; outline: as §1

`CO/N=C(\C(=O)N[C@@H]1C(=O)N2C(C(=O)[O-])=C(C[n+]3ccn4ncccc43)CS[C@H]12)c1nsc(N)n1` [CEFOZOPRAN] showed an MIC [1] of 0.5 µg/mL (≈ 0.97 µM), an MIC [2] of 0.5 µg/mL (≈ 0.97 µM) and an MIC [3] of 0.12 µg/mL (≈ 0.233 µM). It also gave an MIC [4] of 0.12 µg/mL (≈ 0.233 µM), an MIC [5] of 1 µg/mL (≈ 1.94 µM) and an MIC [6] of 0.5 µg/mL (≈ 0.97 µM). The MIC [7] was 1 µg/mL (≈ 1.94 µM), the MIC [8] was 0.12 µg/mL (≈ 0.233 µM) and the MIC [9] was 0.5 µg/mL (≈ 0.97 µM). It also gave an MIC [10] of 2 µg/mL (≈ 3.88 µM), an MIC [11] of 0.12 µg/mL (≈ 0.233 µM) and an MIC [12] of 0.12 µg/mL (≈ 0.233 µM). It also gave an MIC [13] of 1 µg/mL (≈ 1.94 µM), an MIC [14] of 0.12 µg/mL (≈ 0.233 µM) and an MIC [15] of 0.12 µg/mL (≈ 0.233 µM). For the same compound, the MIC [16] was 0.12 µg/mL (≈ 0.233 µM).
With `CCC[C@@H]1C[C@@H](C(=O)N[C@@H]([C@H]2O[C@H](SC)[C@H](O)[C@@H](O)[C@H]2O)[C@H](C)Cl)N(C)C1` [CLINDAMYCIN] the MIC [1] was > 1 µg/mL, the MIC [2] was ≤ 0.12 µg/mL and the MIC [3] was ≤ 0.12 µg/mL. The MIC [4] was ≤ 0.12 µg/mL, the MIC [5] was ≤ 0.12 µg/mL and the MIC [6] was ≤ 0.12 µg/mL. For the same compound, the MIC [7] was ≤ 0.12 µg/mL, the MIC [8] was ≤ 0.12 µg/mL and the MIC [9] was ≤ 0.12 µg/mL. The MIC [10] was ≤ 0.12 µg/mL, the MIC [11] was ≤ 0.12 µg/mL and the MIC [12] was ≤ 0.12 µg/mL. The MIC [13] was ≤ 0.12 µg/mL, the MIC [14] was ≤ 0.12 µg/mL and the MIC [15] was ≤ 0.12 µg/mL. For the same compound, the MIC [16] was ≤ 0.12 µg/mL.
In the case of `CC[C@H]1OC(=O)[C@H](C)[C@@H](O[C@H]2C[C@@](C)(OC)[C@@H](O)[C@H](C)O2)[C@H](C)[C@@H](O[C@@H]2O[C@H](C)C[C@H](N(C)C)[C@H]2O)[C@](C)(OC)C[C@@H](C)C(=O)[C@H](C)[C@@H](O)[C@]1(C)O` [CLARITHROMYCIN], the MIC [1] was > 2 µg/mL, the MIC [2] was ≤ 0.12 µg/mL and the MIC [3] was ≤ 0.12 µg/mL. The MIC [4] was ≤ 0.12 µg/mL, the MIC [5] was ≤ 0.12 µg/mL and the MIC [6] was ≤ 0.12 µg/mL. The MIC [7] was ≤ 0.12 µg/mL, the MIC [8] was ≤ 0.12 µg/mL and the MIC [9] was ≤ 0.12 µg/mL. The MIC [10] was 2 µg/mL (≈ 2.67 µM), the MIC [11] was ≤ 0.12 µg/mL and the MIC [12] was ≤ 0.12 µg/mL. The MIC [13] was 1 µg/mL (≈ 1.34 µM), the MIC [14] was ≤ 0.12 µg/mL and the MIC [15] was ≤ 0.12 µg/mL. For the same compound, the MIC [16] was ≤ 0.12 µg/mL.
Compound `CO/N=C(\C(=O)N[C@@H]1C(=O)N2C(C(=O)O)=C(COC(C)=O)CS[C@H]12)c1csc(N)n1` [CEFOTAXIME] has an MIC [1] of 0.5 µg/mL (≈ 1.1 µM), an MIC [2] of 0.5 µg/mL (≈ 1.1 µM) and an MIC [3] of 0.12 µg/mL (≈ 0.263 µM). For the same compound, the MIC [4] was ≤ 0.06 µg/mL, the MIC [5] was 0.5 µg/mL (≈ 1.1 µM) and the MIC [6] was 0.5 µg/mL (≈ 1.1 µM). For the same compound, the MIC [7] was 0.5 µg/mL (≈ 1.1 µM), the MIC [8] was 0.12 µg/mL (≈ 0.263 µM) and the MIC [9] was 0.5 µg/mL (≈ 1.1 µM). For the same compound, the MIC [10] was 1 µg/mL (≈ 2.2 µM), the MIC [11] was ≤ 0.06 µg/mL and the MIC [12] was ≤ 0.06 µg/mL. The MIC [13] was 1 µg/mL (≈ 2.2 µM), the MIC [14] was ≤ 0.06 µg/mL and the MIC [15] was 0.12 µg/mL (≈ 0.263 µM). The MIC [16] was 0.12 µg/mL (≈ 0.263 µM).
With `C[C@@H](O)[C@H]1C(=O)N2C(C(=O)O)=C(S[C@@H]3CN[C@H](C(=O)N(C)C)C3)[C@H](C)[C@H]12` [MEROPENEM] the MIC [1] was 0.25 µg/mL (≈ 0.652 µM), the MIC [2] was 0.25 µg/mL (≈ 0.652 µM) and the MIC [3] was ≤ 0.12 µg/mL. The MIC [4] was ≤ 0.12 µg/mL, the MIC [5] was 0.5 µg/mL (≈ 1.3 µM) and the MIC [6] was 0.25 µg/mL (≈ 0.652 µM). For the same compound, the MIC [7] was 0.25 µg/mL (≈ 0.652 µM), the MIC [8] was ≤ 0.12 µg/mL and the MIC [9] was 0.5 µg/mL (≈ 1.3 µM). For the same compound, the MIC [10] was 0.25 µg/mL (≈ 0.652 µM), the MIC [11] was ≤ 0.12 µg/mL and the MIC [12] was ≤ 0.12 µg/mL. The MIC [13] was 0.25 µg/mL (≈ 0.652 µM), the MIC [14] was ≤ 0.12 µg/mL and the MIC [15] was ≤ 0.12 µg/mL. The MIC [16] was ≤ 0.12 µg/mL.
`CO/N=C(\C(=O)N[C@@H]1C(=O)N2C(C(=O)[O-])=C(C[N+]3(C)CCCC3)CS[C@H]12)c1csc(N)n1` [CEFEPIME] was tested, and the MIC [1] was 1 µg/mL (≈ 2.08 µM), the MIC [2] was 1 µg/mL (≈ 2.08 µM) and the MIC [3] was ≤ 0.5 µg/mL. The MIC [4] was ≤ 0.5 µg/mL, the MIC [5] was 1 µg/mL (≈ 2.08 µM) and the MIC [6] was 1 µg/mL (≈ 2.08 µM). For the same compound, the MIC [7] was ≤ 0.5 µg/mL, the MIC [8] was ≤ 0.5 µg/mL and the MIC [9] was 1 µg/mL (≈ 2.08 µM). For the same compound, the MIC [10] was 2 µg/mL (≈ 4.16 µM), the MIC [11] was ≤ 0.5 µg/mL and the MIC [12] was ≤ 0.5 µg/mL. For the same compound, the MIC [13] was 1 µg/mL (≈ 2.08 µM), the MIC [14] was ≤ 0.5 µg/mL and the MIC [15] was ≤ 0.5 µg/mL. For the same compound, the MIC [16] was ≤ 0.5 µg/mL.
In the case of `CC[C@H]1OC(=O)[C@H](C)[C@@H](O[C@H]2C[C@@](C)(OC)[C@@H](O)[C@H](C)O2)[C@H](C)[C@@H](O[C@@H]2O[C@H](C)C[C@H](N(C)C)[C@H]2O)[C@](C)(O)C[C@@H](C)C(=O)[C@H](C)[C@@H](O)[C@]1(C)O` [ERYTHROMYCIN], the MIC [1] was > 2 µg/mL, the MIC [2] was ≤ 0.12 µg/mL and the MIC [3] was ≤ 0.12 µg/mL. For the same compound, the MIC [4] was ≤ 0.12 µg/mL, the MIC [5] was ≤ 0.12 µg/mL and the MIC [6] was ≤ 0.12 µg/mL. The MIC [7] was ≤ 0.12 µg/mL, the MIC [8] was ≤ 0.12 µg/mL and the MIC [9] was ≤ 0.12 µg/mL. The MIC [10] was > 2 µg/mL, the MIC [11] was ≤ 0.12 µg/mL and the MIC [12] was ≤ 0.12 µg/mL. For the same compound, the MIC [13] was > 2 µg/mL, the MIC [14] was ≤ 0.12 µg/mL and the MIC [15] was ≤ 0.12 µg/mL. The MIC [16] was ≤ 0.12 µg/mL.
